In ChEMBL document CHEMBL1145087 (J Med Chem, 2003):
pEC50, pIC50, pKi: −log10 of the molar value.

Assays:
Homo sapiens [1] = organism: Homo sapiens; experiment: Relative potency for human androgen and progesterone receptors
Glucocorticoid receptor [2] = biological target: T1, Glucocorticoid receptor (Homo sapiens, UniProt P04150); experiment: Inhibition of Dexamethasone binding to human glucocorticoid receptor expressed in baculovirus […] cells
T1 sequence (P04150 whole entry): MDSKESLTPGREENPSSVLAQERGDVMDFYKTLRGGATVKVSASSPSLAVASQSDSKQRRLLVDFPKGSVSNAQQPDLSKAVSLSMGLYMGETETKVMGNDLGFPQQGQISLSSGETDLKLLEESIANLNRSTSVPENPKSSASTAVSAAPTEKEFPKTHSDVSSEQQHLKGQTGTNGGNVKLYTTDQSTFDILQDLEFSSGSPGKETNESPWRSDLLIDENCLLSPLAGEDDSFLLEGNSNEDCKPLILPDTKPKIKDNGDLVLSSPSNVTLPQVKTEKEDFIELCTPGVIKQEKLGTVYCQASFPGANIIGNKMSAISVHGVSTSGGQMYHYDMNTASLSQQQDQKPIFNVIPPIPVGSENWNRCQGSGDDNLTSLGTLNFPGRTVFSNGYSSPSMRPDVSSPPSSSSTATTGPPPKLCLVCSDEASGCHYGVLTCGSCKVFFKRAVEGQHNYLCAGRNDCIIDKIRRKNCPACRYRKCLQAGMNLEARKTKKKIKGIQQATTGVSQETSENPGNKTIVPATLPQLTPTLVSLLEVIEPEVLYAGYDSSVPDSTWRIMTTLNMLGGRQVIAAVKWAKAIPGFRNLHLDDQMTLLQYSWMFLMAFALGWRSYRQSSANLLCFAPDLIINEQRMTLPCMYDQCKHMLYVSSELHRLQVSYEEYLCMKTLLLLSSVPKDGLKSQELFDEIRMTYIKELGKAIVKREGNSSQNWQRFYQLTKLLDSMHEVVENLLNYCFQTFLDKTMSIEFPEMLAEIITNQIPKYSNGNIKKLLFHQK

Progesterone receptor [3] = biological target: T2, Progesterone receptor (Homo sapiens, UniProt P06401); experiment: Agonistic activity against human progesterone receptor in T47D breast cancer cells; format: functional, cell-based
T2 sequence (P06401 whole entry): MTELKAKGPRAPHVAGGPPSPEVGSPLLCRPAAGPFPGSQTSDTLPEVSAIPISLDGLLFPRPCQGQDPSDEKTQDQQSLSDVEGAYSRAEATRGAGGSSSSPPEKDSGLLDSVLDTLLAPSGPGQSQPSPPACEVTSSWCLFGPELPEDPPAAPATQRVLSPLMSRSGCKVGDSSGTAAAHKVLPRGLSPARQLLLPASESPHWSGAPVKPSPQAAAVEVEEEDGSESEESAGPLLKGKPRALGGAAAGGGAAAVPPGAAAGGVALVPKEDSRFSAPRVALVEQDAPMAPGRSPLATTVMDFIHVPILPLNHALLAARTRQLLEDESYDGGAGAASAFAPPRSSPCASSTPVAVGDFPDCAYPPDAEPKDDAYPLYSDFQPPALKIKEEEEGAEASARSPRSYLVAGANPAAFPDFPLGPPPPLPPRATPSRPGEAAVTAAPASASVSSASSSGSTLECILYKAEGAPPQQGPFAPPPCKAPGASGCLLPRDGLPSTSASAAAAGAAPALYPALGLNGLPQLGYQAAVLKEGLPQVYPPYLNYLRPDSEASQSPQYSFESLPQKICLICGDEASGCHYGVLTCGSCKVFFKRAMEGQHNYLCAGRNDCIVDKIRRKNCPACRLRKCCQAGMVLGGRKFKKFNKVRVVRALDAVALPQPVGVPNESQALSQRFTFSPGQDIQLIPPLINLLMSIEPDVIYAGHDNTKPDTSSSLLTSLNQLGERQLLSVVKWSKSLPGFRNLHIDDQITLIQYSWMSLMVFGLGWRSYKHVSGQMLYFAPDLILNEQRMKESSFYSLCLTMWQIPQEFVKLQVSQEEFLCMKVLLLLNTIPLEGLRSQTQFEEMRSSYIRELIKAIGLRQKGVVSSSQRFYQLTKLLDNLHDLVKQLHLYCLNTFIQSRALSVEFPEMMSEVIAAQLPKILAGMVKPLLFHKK

Androgen receptor [4] = biological target: T3, Androgen receptor (Homo sapiens, UniProt P10275); experiment: biochemical
T3 sequence (P10275 whole entry): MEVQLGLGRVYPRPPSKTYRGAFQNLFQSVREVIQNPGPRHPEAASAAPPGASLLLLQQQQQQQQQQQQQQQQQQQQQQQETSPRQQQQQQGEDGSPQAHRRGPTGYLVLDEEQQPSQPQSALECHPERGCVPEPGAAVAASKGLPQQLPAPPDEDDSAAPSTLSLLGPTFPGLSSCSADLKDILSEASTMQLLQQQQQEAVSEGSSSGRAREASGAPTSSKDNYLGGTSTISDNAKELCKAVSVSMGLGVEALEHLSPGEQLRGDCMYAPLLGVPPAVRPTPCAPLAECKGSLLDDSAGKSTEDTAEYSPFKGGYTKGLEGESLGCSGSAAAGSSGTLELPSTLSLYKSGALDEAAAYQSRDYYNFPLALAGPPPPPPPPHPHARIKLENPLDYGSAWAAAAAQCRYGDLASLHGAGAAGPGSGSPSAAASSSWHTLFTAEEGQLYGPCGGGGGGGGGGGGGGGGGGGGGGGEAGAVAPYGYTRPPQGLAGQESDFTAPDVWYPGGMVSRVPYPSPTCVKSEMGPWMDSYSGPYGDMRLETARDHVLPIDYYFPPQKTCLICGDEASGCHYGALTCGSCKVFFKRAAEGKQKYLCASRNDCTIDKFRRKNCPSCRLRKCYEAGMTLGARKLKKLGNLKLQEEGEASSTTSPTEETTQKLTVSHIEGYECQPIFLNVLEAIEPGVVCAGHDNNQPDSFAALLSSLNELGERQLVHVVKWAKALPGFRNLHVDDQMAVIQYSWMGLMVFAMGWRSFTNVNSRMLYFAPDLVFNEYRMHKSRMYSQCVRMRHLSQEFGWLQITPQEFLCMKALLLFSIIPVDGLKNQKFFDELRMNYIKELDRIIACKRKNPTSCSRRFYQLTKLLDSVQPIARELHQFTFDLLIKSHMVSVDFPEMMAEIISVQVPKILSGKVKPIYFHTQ

Homo sapiens [5] = organism: Homo sapiens; experiment: Relative potency for human estrogen and progesterone receptors
[6] = biological target: T4, Progesterone receptor (Homo sapiens) (UniProt P06401); experiment: Percent agonistic effect towards human progesterone receptor in T47D breast cancer cells; format: functional, cell-based
T4 sequence (whole entry): T2 sequence (P06401 whole entry)

Progesterone receptor [7] = biological target: T2, Progesterone receptor; experiment: Agonistic activity against human progesterone receptor in CV-1 cells; format: functional, cell-based
Estrogen receptor [8] = biological target: T5, Estrogen receptor (Homo sapiens, UniProt Q92731+P03372); experiment: Antagonistic efficacy against human estrogen receptor; format: functional
How it was run: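 Cotransfection LUC reporter assay for hER. Antagonist efficacy is the % maximal inhibition of a standard agonist (estradiol is the reference agonist for hER) applied at its EC50.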

[9] = biological target: T4, Progesterone receptor (Homo sapiens); experiment: Percent agonistic effect towards human progesterone receptor in CV-1 cells; format: functional, cell-based
Androgen receptor [10] = biological target: T3, Androgen receptor
Homo sapiens [11] = organism: Homo sapiens; experiment: Relative potency for human glucocorticoid and progesterone receptors
Homo sapiens [12] = organism: Homo sapiens; experiment: Relative potency for human mineralocorticoid and progesterone receptors
Glucocorticoid receptor [13] = biological target: T1, Glucocorticoid receptor
Estrogen receptor [14] = biological target: T5, Estrogen receptor
Progesterone receptor [15] = biological target: T2, Progesterone receptor; experiment: Binding affinity towards human progesterone receptor A isoform using progesterone as radioligand

Compound: CC1=CC(C)(C)Nc2ccc3c(c21)/C(=C/c1ccco1)Oc1ccc(F)cc1-3
- Ratio (Homo sapiens [1]): 152
- pKi (Glucocorticoid receptor [2]): 6.85
- pEC50 (Progesterone receptor [3]): 7.68
- pKi (Androgen receptor [4]): < 6.00
- Ratio (Homo sapiens [5]): 749
- Efficacy [6]: 64%
- pEC50 (Progesterone receptor [7]): 8.77
- Efficacy (Estrogen receptor [8]): 51%
- Efficacy [9]: 138%
- pIC50 (Androgen receptor [10]): 6.59
- Ratio (Homo sapiens [11]): 64
- Ratio (Homo sapiens [12]): > 1000
- pIC50 (Glucocorticoid receptor [13]): 6.96
- IC50 (Estrogen receptor [14]): 1273 nM
- pKi (Progesterone receptor [15]): 8.33
